The target in assay [1] is Tyrosine-protein kinase BTK (Homo sapiens) (UniProt Q06187). As to the kind of experiment: Inhibition of BTK (unknown origin) assessed as residual activity at 100 nM by KINOMEscan analysis relative to control.
In assay [2] the target is T1, Hormonally up-regulated neu tumor-associated kinase (Homo sapiens) (UniProt P57058).
T1 sequence (whole entry): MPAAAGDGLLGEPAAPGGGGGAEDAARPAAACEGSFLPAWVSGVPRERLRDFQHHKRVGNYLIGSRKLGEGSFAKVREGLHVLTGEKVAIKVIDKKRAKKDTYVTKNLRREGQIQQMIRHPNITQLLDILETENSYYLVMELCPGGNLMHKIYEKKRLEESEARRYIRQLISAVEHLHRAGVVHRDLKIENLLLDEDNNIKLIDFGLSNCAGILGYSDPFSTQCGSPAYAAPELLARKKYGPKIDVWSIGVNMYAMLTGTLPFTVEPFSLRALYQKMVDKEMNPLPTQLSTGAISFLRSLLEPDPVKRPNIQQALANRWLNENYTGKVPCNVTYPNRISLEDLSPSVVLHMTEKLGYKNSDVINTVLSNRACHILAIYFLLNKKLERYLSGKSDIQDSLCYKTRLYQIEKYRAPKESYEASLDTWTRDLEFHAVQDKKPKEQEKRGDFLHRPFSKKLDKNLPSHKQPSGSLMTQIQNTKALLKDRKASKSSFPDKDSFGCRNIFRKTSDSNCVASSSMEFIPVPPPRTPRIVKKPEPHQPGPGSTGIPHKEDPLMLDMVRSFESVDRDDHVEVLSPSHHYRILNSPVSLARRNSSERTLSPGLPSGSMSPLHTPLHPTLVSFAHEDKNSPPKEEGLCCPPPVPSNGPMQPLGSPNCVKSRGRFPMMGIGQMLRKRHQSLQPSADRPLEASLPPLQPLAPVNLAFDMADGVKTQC
As to the kind of experiment: Inhibition of HUNK (unknown origin) assessed as residual activity at 100 nM by KINOMEscan analysis relative to control.

Assay [3] deals with T2, Activin receptor type-1B (Homo sapiens) (UniProt P36896).
T2 sequence (whole entry): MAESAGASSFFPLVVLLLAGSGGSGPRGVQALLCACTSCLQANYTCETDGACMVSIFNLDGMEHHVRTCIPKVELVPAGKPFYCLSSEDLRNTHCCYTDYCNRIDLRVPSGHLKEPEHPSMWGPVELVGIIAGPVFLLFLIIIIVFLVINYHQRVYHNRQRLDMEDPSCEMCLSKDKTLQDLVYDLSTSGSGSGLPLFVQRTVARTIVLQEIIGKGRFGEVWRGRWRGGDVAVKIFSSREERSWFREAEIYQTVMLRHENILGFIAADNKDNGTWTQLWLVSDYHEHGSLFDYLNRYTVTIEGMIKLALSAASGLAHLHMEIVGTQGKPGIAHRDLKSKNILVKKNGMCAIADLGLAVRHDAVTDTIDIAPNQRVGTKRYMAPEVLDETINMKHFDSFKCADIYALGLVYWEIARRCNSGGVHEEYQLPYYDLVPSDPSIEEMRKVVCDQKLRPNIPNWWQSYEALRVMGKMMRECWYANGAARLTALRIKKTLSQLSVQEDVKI
As to the kind of experiment: Inhibition of ACVR1B (unknown origin) assessed as residual activity at 100 nM by KINOMEscan analysis relative to control.

For assay [4], the target named is T3, Mitogen-activated protein kinase kinase kinase kinase 2 (Homo sapiens) (UniProt Q12851).
T3 sequence (whole entry): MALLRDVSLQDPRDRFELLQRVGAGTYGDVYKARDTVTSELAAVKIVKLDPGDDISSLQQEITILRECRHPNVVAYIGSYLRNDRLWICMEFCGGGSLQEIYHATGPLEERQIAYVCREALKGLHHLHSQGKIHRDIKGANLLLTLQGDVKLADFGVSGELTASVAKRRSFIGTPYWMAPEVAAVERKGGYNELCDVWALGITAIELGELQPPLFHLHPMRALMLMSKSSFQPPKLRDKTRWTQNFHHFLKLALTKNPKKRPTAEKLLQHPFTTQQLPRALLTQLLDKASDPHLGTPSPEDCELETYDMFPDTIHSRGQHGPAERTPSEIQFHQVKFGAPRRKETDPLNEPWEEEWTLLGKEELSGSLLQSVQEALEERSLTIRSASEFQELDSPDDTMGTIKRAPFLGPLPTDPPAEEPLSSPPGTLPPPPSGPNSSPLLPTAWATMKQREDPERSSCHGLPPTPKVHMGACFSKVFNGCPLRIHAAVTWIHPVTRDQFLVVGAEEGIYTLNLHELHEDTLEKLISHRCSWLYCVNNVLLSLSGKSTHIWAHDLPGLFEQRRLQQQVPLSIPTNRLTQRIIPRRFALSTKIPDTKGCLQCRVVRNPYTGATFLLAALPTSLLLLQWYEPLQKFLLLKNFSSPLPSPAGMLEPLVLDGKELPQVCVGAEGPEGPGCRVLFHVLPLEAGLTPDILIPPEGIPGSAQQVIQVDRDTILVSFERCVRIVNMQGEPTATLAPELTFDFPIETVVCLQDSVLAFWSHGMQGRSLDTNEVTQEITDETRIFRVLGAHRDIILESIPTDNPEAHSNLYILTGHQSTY
As to the kind of experiment: Inhibition of MAP4K2 (unknown origin) assessed as residual activity at 100 nM by KINOMEscan analysis relative to control.

Assay [5] deals with Ephrin type-A receptor 2 (Homo sapiens) (UniProt P29317). As to the kind of experiment: Inhibition of EPHA2 (unknown origin) assessed as residual activity at 100 nM by KINOMEscan analysis relative to control.
The test system of a further assay is Calu-1. As to the kind of experiment: Effect on total ERK level in human Calu-1 cells incubated for 24 hrs by HTRF analysis. The format is functional, cell-based. The gist of the method:
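Calu-1 cells carry two KRAS G12C alleles and were sourced from CLS. Total and pERK levels were both analyzed after compound treatment.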

The source made the active and inactive calls. The rule behind the calls is not given here.

Chain of Tyrosine-protein kinase BTK (Homo sapiens) (Q06187 whole entry): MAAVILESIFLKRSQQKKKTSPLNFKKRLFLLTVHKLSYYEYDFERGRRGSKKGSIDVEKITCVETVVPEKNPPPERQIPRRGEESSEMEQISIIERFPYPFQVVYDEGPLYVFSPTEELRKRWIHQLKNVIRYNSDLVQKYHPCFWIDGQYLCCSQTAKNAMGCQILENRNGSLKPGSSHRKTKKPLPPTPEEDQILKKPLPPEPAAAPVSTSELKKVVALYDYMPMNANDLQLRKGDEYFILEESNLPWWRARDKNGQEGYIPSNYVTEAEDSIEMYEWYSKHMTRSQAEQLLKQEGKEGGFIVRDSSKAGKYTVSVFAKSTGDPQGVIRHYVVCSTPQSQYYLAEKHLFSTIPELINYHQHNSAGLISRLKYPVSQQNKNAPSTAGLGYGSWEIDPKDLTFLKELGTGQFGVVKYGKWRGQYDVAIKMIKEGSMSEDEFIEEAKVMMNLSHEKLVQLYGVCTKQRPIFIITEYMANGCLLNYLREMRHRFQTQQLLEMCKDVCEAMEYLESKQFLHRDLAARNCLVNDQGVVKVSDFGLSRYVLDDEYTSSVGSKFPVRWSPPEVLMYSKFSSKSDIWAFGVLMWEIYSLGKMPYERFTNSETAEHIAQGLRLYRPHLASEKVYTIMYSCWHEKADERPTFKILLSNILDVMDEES
Chain of Ephrin type-A receptor 2 (Homo sapiens) (P29317 whole entry): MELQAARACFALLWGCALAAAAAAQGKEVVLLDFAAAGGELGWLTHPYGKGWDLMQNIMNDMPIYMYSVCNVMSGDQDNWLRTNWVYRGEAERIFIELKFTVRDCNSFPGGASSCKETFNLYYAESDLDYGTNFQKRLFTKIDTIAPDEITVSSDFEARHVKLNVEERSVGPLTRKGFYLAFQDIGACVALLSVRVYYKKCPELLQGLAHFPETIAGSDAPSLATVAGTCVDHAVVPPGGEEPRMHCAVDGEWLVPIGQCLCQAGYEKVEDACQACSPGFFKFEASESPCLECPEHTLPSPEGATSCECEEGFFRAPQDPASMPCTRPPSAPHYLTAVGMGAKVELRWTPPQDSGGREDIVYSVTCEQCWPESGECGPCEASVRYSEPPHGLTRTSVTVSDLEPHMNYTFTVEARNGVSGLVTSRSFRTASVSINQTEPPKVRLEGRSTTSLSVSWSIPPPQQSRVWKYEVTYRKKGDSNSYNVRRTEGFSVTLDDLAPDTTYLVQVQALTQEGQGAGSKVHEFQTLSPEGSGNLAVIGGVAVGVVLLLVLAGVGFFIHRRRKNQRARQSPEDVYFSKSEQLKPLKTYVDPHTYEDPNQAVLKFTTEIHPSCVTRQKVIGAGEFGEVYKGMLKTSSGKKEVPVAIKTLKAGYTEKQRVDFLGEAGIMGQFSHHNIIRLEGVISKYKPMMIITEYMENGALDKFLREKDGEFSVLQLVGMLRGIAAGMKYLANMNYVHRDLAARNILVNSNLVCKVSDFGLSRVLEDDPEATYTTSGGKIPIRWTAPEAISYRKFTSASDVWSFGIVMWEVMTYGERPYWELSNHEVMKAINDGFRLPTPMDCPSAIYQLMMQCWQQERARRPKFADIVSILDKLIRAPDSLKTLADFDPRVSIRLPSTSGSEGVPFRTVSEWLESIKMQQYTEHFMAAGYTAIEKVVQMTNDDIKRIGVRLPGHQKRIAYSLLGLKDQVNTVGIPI

On to `COc1cc2ncnc(N[C@H](C)c3cccc4ccccc34)c2cc1OC`, for which the Activity in assay [1] came out at 95%; in assay [2], 91%; in assay [3], 89%; in assay [4] it was 83%; in assay [5] it was 82%.

With `CNCc1ccccc1-c1csc([C@@H](C)Nc2nc(C)nc3cc(OC)c(OC)cc23)c1` [BAY-293], the result in the assay on Calu-1 was inactive.
